From ChEMBL document CHEMBL3621143, “Discovery of BMS-641988, a Novel Androgen Receptor Antagonist for the Treatment of Prostate Cancer” (ACS Med Chem Lett, 2015) come the findings set out here.

Where only a bound is given, the exact number is not on record here.

In data set [1] the test system is Hepatocyte. The data set is described as follows: Drug metabolism in human hepatocytes assessed per 10^6 cells. It counts as ADME, cell-based. In outline:
(§1)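 Metabolic rate in mouse, rat, dog, monkey and human hepatocyte incubations, expressed as pmol/min/10^6 cells.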

Data set [2] can be described thus: Clearance in mouse at 5 mg/kg, iv and 10 mg/kg, po. The settings on record: in vivo. Format: ADME, organism-based. In outline: (§2)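 Single IV and oral doses in mouse and rat (IV 5, PO 10 mg/kg) and dog (IV 1, PO 2 mg/kg). Half-life, clearance, AUC0-∞ (µM*h) and %F derived from the plasma profiles.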
Data set [3] relates to Hepatocyte. Description: Drug metabolism in rat hepatocytes assessed per 10^6 cells. It counts as ADME, cell-based. In a few lines:
as §1

Data set [4] can be described thus: Half life in rat at 5 mg/kg, iv and 10 mg/kg, po. The settings on record: in vivo. Format: ADME, organism-based. In outline:
as §2

Data set [5] can be described thus: Fraction unbound in mouse plasma by equilibrium dialysis method. It counts as ADME, cell-free. In a few lines:
(§3)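 Plasma protein binding measured by equilibrium dialysis in mouse, rat, dog and human plasma, reported as % free.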
In general terms: In equilibrium dialysis free small molecules cross a membrane that holds back macromolecules.

Data set [6] can be described thus: Clearance in rat at 5 mg/kg, iv and 10 mg/kg, po. It counts as ADME, organism-based. The note with it: in vivo. In outline: as §2
Data set [7] has as its target T1, Androgen receptor (Homo sapiens, UniProt P10275).
T1 sequence (P10275 whole entry): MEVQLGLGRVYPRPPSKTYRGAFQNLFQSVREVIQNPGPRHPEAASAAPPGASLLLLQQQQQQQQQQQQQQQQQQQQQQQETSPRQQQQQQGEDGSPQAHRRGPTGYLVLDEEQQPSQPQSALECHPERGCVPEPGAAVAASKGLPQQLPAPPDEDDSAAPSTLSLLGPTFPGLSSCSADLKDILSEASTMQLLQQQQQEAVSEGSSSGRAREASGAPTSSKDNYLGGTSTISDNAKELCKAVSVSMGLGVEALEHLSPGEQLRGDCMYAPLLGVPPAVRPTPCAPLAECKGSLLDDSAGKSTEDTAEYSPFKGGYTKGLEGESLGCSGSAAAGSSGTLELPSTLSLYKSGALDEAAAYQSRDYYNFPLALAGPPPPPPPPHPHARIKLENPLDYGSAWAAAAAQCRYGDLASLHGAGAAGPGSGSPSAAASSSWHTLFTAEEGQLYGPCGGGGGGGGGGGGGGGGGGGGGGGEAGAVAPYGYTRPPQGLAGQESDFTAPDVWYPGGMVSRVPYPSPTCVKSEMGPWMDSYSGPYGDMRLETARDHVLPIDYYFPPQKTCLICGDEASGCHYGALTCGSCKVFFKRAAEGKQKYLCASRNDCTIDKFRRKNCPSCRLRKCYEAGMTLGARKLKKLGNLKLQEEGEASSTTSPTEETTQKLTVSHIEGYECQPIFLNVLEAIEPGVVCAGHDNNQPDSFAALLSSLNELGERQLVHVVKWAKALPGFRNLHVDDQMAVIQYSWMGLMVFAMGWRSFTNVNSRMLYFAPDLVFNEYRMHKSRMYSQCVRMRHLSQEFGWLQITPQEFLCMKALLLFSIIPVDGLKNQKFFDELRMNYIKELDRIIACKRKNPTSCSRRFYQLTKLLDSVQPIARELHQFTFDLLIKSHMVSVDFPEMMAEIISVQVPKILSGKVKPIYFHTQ
The data set is described as follows: Antagonist activity at androgen receptor in human MDA-MB-453 cells assessed as inhibition of DHT-induced PSA expression by alkaline phosphatase reporter gene assay. Format: cell-based. (In a reporter assay the amount or activity of a reporter protein is the signal.)

For data set [8], the system named is Hepatocyte. The data set is described as follows: Drug metabolism in mouse hepatocytes assessed per 10^6 cells. It counts as ADME, cell-based. In a few lines: as §1
A further data set deals with Cytochrome P450 2C9 (Homo sapiens, UniProt P11712). Description: Inhibition of human CYP2C9. Format: ADME.
Data set [9] is described as follows: AUC (0 to infinity) in mouse at 10 mg/kg, po. Format: ADME, organism-based. The arrangement: dose 10 mg/kg, route oral, time infinity. The note with it: in vivo. In outline:
as §2

Data set [10] is described as follows: Plasma concentration in immature Sprague-Dawley rat prostate weight model at 10 mg/kg, po qd administered for 4 days measured 2 hrs post last dose on day 4. It counts as ADME, organism-based. In outline:
(§4)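 Immature rat prostate weight model, oral dosing once daily at 1 or 10 mg/kg for 4 days. Plasma drug concentration (µM) measured 2 hours post-dose on day 4, n=3.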

A short description of data set [11]: Clearance in dog at 1 mg/kg, iv and 2 mg/kg, po. It counts as ADME, organism-based, Canis lupus familiaris. The settings on record: in vivo. In a few lines:
as §2

The target in another data set is Cytochrome P450 2D6 (Homo sapiens, UniProt P10635). The data set is described as follows: Inhibition of human CYP2D6. It counts as ADME.
A short description of data set [12]: Fraction unbound in rat plasma by equilibrium dialysis method. It counts as ADME, cell-free. In outline:
as §3

Data set [13] is described as follows: Oral bioavailability in dog at 2 mg/kg. It counts as ADME, organism-based, Canis lupus familiaris. The note with it: in vivo. In outline: as §2
Data set [14] in a line: Fraction unbound in human plasma by equilibrium dialysis method. It counts as ADME, cell-free. In a few lines: as §3
For data set [15], the target named is T2, Nuclear receptor subfamily 1 group I member 2 (Homo sapiens, UniProt O75469).
T2 sequence (O75469 whole entry): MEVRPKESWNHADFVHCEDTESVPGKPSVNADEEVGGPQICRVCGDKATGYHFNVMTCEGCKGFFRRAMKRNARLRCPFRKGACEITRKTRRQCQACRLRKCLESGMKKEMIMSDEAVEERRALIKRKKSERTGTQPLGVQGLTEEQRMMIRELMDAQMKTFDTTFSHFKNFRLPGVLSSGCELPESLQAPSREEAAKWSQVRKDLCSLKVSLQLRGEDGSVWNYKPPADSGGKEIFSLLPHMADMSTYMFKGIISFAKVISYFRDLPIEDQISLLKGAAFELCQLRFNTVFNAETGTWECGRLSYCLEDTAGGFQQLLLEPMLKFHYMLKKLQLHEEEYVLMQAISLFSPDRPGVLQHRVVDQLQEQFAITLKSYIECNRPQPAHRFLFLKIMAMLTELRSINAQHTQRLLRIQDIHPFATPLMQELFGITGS
Description: Transactivation of human PXR. It counts as ADME.

A short description of data set [16]: AUC (0 to infinity) in rat at 5 mg/kg, iv. Format: ADME, organism-based. The note with it: in vivo. Also on record: dose 5 mg/kg, route intravenous, time infinity. In a few lines:
as §2

For data set [17], the target named is T1, Androgen receptor. The data set is described as follows: Displacement of [3H]-DHT from androgen receptor in human MDA-MB-453 cells after 90 mins by TopCount analysis. It counts as cell-based. (In general: In a radioligand displacement assay an active substance lowers the binding of a labelled ligand.)
Data set [18] can be described thus: Plasma concentration in immature Sprague-Dawley rat prostate weight model at 1 mg/kg, po qd administered for 4 days measured 2 hrs post last dose on day 4. It counts as ADME, organism-based. In outline: as §4

Chain of Cytochrome P450 2C9 (P11712 whole entry): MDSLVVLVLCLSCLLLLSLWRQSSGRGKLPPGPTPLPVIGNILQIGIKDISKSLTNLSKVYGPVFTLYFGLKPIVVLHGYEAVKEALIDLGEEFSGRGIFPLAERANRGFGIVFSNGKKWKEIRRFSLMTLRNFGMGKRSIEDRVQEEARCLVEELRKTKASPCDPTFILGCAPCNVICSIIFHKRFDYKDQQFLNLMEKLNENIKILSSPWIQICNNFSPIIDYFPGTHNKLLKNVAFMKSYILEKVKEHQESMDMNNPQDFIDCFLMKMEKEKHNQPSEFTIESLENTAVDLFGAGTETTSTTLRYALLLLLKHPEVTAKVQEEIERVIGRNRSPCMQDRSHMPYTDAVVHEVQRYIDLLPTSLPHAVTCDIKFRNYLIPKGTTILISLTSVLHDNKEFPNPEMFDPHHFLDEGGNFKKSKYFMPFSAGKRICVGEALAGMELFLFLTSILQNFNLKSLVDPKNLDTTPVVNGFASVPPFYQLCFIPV
Chain of Cytochrome P450 2D6 (P10635 whole entry): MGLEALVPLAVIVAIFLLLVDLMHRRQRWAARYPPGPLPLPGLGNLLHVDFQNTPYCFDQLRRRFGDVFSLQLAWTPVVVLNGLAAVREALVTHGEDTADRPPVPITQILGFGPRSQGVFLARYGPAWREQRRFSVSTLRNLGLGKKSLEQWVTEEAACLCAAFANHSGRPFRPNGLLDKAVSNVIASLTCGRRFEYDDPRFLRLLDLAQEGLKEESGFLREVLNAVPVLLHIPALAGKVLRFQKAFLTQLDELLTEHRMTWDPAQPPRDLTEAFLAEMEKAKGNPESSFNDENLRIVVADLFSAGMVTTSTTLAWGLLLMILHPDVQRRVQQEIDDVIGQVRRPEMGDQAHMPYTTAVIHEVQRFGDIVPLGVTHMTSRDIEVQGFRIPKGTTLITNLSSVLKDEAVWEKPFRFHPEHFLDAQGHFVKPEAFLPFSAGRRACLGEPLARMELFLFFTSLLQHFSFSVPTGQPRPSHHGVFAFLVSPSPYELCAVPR

Broadly, the half-life is the time needed for the level to fall by half in the phase considered. In general, fraction unbound refers to the share of the substance not bound to proteins or other matrix. For orientation: IC50 means the midpoint of a concentration-inhibition curve. Broadly, the AUC(0-inf) is the area under the concentration-time curve extrapolated to infinity. As a reminder, the bioavailability is dose-corrected exposure relative to a reference, in per cent. A low value points to poor availability. As a reminder, the EC50 is the concentration needed to bring the measured effect to its halfway point. A high value points to lower potency in that assay. Broadly, the Ki is the equilibrium dissociation constant of an inhibitor or competing ligand from its target. Consider `CCS(=O)(=O)N[C@@H]1C[C@]2(C)O[C@]1(C)[C@@H]1C(=O)N(c3ccc(C#N)c(C(F)(F)F)c3)C(=O)[C@@H]12`, for which the Drug metabolism in the data set with Hepatocyte [1] amounted to 2 pmol/min; with Hepatocyte [3], 26 pmol/min; with Hepatocyte [8], 0 pmol/min. In addition, the clearance in data set [2] was determined as 4.5 mL/min/kg; in data set [6] it was 6.5 mL/min/kg; in [11], 0.35 mL/min/kg. The molecule further showed a half-life in data set [4] of 3.7 h. The fraction unbound came to 0.148 in data set [5], 0.106 in [12] and 0.104 in [14]. Also, the IC50 on Androgen receptor [7] was 16 nM; against Cytochrome P450 2C9, more than 40000 nM; against Cytochrome P450 2D6, more than 40000 nM. For the same molecule, the area under the curve AUC(0-inf) in data set [9] came out at 74.1 µM·h; in data set [16], 31.7 µM·h. The concentration at 2 h amounted to 4000 nM in [10] and 790 nM in [18]. Besides, the bioavailability in [13] was found to be 79%. The molecule also returned a concentration for a half-maximal effect (EC50) in data set [15] of more than 50000 nM. This molecule also gave a Ki at Androgen receptor [17] of 1.7 nM.
